Active and inactive are the calls of the source. The rule behind the calls is not given here.
Columns and labels:
MDA-MB-453 = assay: Antiproliferative activity against human MDA-MB-453 cells assessed as increase in cell death at 10 uM for 2 days by Guava viacount assay; format: functional, cell-based; conditions: time 2.0 day
How it was run: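 Cells plated at 2 × 10^4 (24-well) or 1 × 10^5 (12-well), exposed to a range of GSK343 concentrations for 2 days against DMSO solvent control; cell number and viability read by Guava ViaCount flow cytometry, relative to DMSO. Triplicate; mean ± SD.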

BT-474 = assay: Induction of cell cycle arrest in human BT-474 cells assessed as accumulation of cells at G1 phase measured at 2 uM by BrdU/PI staining based flow cytometric analysis (reference value: 60.8%); format: functional
MCF7 = assay: Upregulation of TP53 gene in human MCF7 cells at 2 uM by qRT-PCR analysis; format: functional, cell-based
How it was run: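 Relative transcript levels measured by qRT-PCR in cells treated with 2 µM inhibitor, normalised to DMSO-treated control cells. Triplicate experiments unless stated otherwise; mean ± SD reported; unpaired two-tailed Student's t-test at p < 0.05.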

MDA-MB-436 [1] = assay: Effect on human MDA-MB-436 cells assessed as increase in TET1 transcription by qRT-PCR analysis; format: functional, cell-based
How it was run: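 qRT-PCR of TET1, TET2 and TET3 transcripts in breast cancer cells exposed to GSK343 (2 µM unless otherwise indicated), shown relative to DMSO-treated cells. Mean ± SD, triplicate unless stated.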

MDA-MB-436 [2] = assay: Downregulation of E2F1 in human MDA-MB-436 cells at 2 uM for 2 days by immunoblot analysis; format: functional, cell-based; conditions: time 2.0 day
MDA-MB-436 [3] = assay: Antiproliferative activity in human MDA-MB-436 cells expressing shTET1 assessed as increase in SA-beta-gal positive cells by SA-beta-gal staining analysis (reference value: 8.2+/-2.4%); format: functional
MDA-MB-436 [4] = assay: Induction of apoptosis in human MDA-MB-436 cells assessed as decrease in accumulation of cells at S phase in presence of adriamycin by BrdU/PI-based cell cycle analysis; format: functional
How it was run: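 Cell cycle by BrdU/PI staining and flow cytometry, giving G1, S and G2 fractions. Cells received 0.005 µg/ml adriamycin with or without 2 µM GSK343, or DMSO. Mean ± SD.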

MDA-MB-436 [5] = assay: Induction of apoptosis in human MDA-MB-436 cells xenografted in Crl:NU-Foxn1-nu/nu mouse assessed as apoptotic cells in tumor administered at 5 mg/kg, ip in presence of adriamycin treated for 21 days by TUNEL staining analysis; format: functional, organism-based; conditions: time 21.0 day
How it was run: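 TUNEL staining of xenograft tumor sections. Dosing started when tumors reached about 50 mm3: twice-weekly intraperitoneal GSK343 5 mg/kg, adriamycin 1 mg/kg, the combination, or DMSO solvent control, for 21 days.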

Q: With `CCCc1cc(C)[nH]c(=O)c1CNC(=O)c1cc(-c2ccnc(N3CCN(C)CC3)c2)cc2c1cnn2C(C)C` as the compound, how does the Activity (MDA-MB-453) read?
A: Active

Q: And the Activity (BT-474)?
A: 56.8%

Q: And the Activity (MCF7)?
A: inactive

Q: And the Activity (MDA-MB-436 [1])?
A: Active

Q: And the Activity (MDA-MB-436 [2])?
A: Active

Q: What about the Activity (MDA-MB-436 [3]) of the same compound?
A: 20.3%

Q: What about the Activity (MDA-MB-436 [4]) of the same compound?
A: Active

Q: And the Activity (MDA-MB-436 [5])?
A: Active

— ChEMBL document CHEMBL5715960, “Epigenetic Co-Deregulation of EZH2/TET1 is a Senescence-Countering, Actionable Vulnerability in Triple-Negative Breast Cancer” (Theranostics, 2019)
